According to ChEMBL document CHEMBL4130635, “2,4-Diaminoquinazolines as Dual Toll-like Receptor (TLR) 7/8 Modulators for the Treatment of Hepatitis B Virus” (J Med Chem, 2018):
The source made the active and inactive calls. The rule behind the calls is not given here.

What was measured:
[1] = Cmax in cynomolgus monkey plasma at 1 mg/kg, po by LC-MS analysis; assay type: ADME, organism-based, Macaca fascicularis; parameters: dose 1 mg/kg, route oral
Method in brief: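 Healthy cynomolgus monkeys received oral doses of 1, 3, 9 and 30 mg/kg, with a 2-week wash-out between doses. Systemic compound concentrations by LC−MS at 0.25, 0.5, 1, 2, 4, 8 and 24 h postdose.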

[2] = AUC (0 to last) in cynomolgus monkey plasma at 9 mg/kg, po by LC-MS analysis; assay type: ADME, organism-based, Macaca fascicularis; parameters: dose 9 mg/kg, route oral, time 0 - last
Method in brief: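 Healthy cynomolgus monkeys received single oral doses of 1, 3, 9 and 30 mg/kg, with a 2-week wash-out between doses. Systemic compound concentrations were measured by LC–MS at 0.25, 0.5, 1, 2, 4, 8 and 24 h postdose.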

[3] = Intrinsic clearance in dog liver microsomes assessed per mg protein at 1 uM up to 60 mins; assay type: ADME, Canis lupus familiaris, microsome; conditions: read-out: CLH
[4] = tested on: Cynomolgus monkey; test: Anti-inflammatory activity in cynomolgus monkey plasma assessed as IL-10 levels at 30 mg/kg, po after 24 hrs by Luminex assay (reference value: 195 pg/ml); assay type: functional, Macaca fascicularis
[5] = tested on: Plasma; test: Proinflammatory activity in C57BL/6J mouse plasma assessed as IL-6 levels at 30 mg/kg, po by multiplex assay (reference value: 505 pg/ml); assay type: functional
[6] = tested on: Plasma; test: Proinflammatory activity in C57BL/6J mouse plasma assessed as IL-1beta levels at 10 mg/kg, po by multiplex assay (reference value: 60 pg/ml); assay type: functional
[7] = tested on: Plasma; test: Upregulation of IP-10 mRNA expression levels in C57BL/6J mouse plasma at 10 mg/kg, po by RT-qPCR analysis (reference value: 1); assay type: functional
[8] = tested on: Liver; test: Proinflammatory activity in C57BL/6J mouse liver assessed as TNFalpha levels at 1 mg/kg, po by multiplex assay (reference value: 15 pg/g); assay type: functional, organism-based
[9] = Metabolic stability in mouse liver microsomes assessed as compound metabolized at 1 uM after 15 mins; assay type: ADME, microsome; conditions: read-out: Drug metabolism
Method in brief: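 Mouse (M) or human (H) liver microsomes incubated with compound at 1 μM; percent metabolized after 15 min.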

[10] = tested on: Plasma; test: Induction of IFNalpha levels in C57BL/6J mouse plasma at 1 mg/kg, po by ELISA; assay type: functional
[11] = tested on: Cynomolgus monkey; test: Upregulation of Tlr7 expression in cynomolgus monkey plasma at 9 mg/kg, po after 24 hrs by Fluidigm RT-qPCR analysis (reference value: 1.8); assay type: functional, Macaca fascicularis
[12] = tested on: Cynomolgus monkey; test: Plasma concentration in cynomolgus monkey at 3 mg/kg, po by LC-MS analysis; assay type: ADME, organism-based, Macaca fascicularis; conditions: in vivo
[13] = Inhibition of CYP450 (unknown origin); assay type: ADME; conditions: human
[14] = Solubility of the compound in FaSSIF; assay type: physicochemical
[15] = tested on: Plasma; test: Effect on cytokine profile in C57BL/6J mouse plasma assessed as IL-12p70 levels at 3 mg/kg, po by multiplex assay (reference value: 560 pg/ml); assay type: functional
Method in brief: (§1)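 Single oral gavage in 20% HP-β-CD to healthy C57BL/6 mice, groups of 15 at 0.3, 1, 3, 10 or 30 mg/kg. Three mice per group sacrificed at 0.5, 1, 2, 4 or 7 h. Plasma and liver cytokines by multiplex, maximum level reported, rounded to nearest multiple of 5.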

[16] = tested on: Cynomolgus monkey; test: Anti-inflammatory activity in cynomolgus monkey plasma assessed as IL-10 levels at 9 mg/kg, po after 24 hrs by Luminex assay (reference value: 195 pg/ml); assay type: functional, Macaca fascicularis
[17] = tested on: Liver; test: Proinflammatory activity in C57BL/6J mouse liver assessed as TNFalpha levels at 0.3 mg/kg, po by multiplex assay (reference value: 15 pg/g); assay type: functional
[18] = tested on: Cynomolgus monkey; test: Induction of ISG response in cynomolgus monkey plasma assessed as upregulation of Mx1 mRNA expression at 30 mg/kg, po after 24 hrs by Fluidigm RT-qPCR analysis (reference value: 1); assay type: functional, Macaca fascicularis
Method in brief: (§2)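 Cynomolgus monkeys, single oral doses of 1, 3, 9 and 30 mg/kg with a planned 2-week wash-out between doses. Systemic ISG (ISG15, Mx1, OAS1) mRNA was measured by Fluidigm RT-qPCR at 1, 2, 4, 8 and 24 h postdose.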

[19] = Cmax in C57BL/6J mouse liver at 30 mg/kg, po by LC-MS analysis; assay type: ADME, organism-based; parameters: dose 30 mg/kg, route oral
Method in brief: (§3)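 Healthy C57BL/6 mice, groups of 15, given a single oral dose (0.3, 1, 3, 10 or 30 mg/kg) in 20% HP-β-CD. Blood drawn at 0.5 h. Three mice per group sacrificed at 0.5, 1, 2, 4 or 7 h, and compound in plasma and liver measured by LC−MS. Values rounded to whole numbers.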

[20] = Cmax in C57BL/6J mouse liver at 0.3 mg/kg, po by LC-MS analysis; assay type: ADME, organism-based; parameters: dose 0.3 mg/kg, route oral; method in brief: as §3
[21] = tested on: Cynomolgus monkey; test: Induction of ISG response in cynomolgus monkey plasma assessed as upregulation of Isg15 mRNA expression at 3 mg/kg, po after 24 hrs by Fluidigm RT-qPCR analysis (reference value: 1); assay type: functional, Macaca fascicularis; method in brief: as §2
[22] = tested on: Liver; test: Upregulation of IP-10 mRNA expression levels in C57BL/6J mouse liver at 0.3 mg/kg, po by RT-qPCR analysis (reference value: 1); assay type: functional
[23] = biological target: TLR7 and TLR8 (Homo sapiens) (UniProt Q9NYK1+Q9NR97); test: Agonist activity at TLR7/8 in human PBMCs co-cultured with primary human hepatocytes infected with HBV genotype C for 12 days assessed as increase in IFNgamma levels up to 5 uM measured after 42 days
[24] = tested on: Plasma; test: Induction of IFNalpha levels in C57BL/6J mouse plasma at 0.3 mg/kg, po by ELISA; assay type: functional, organism-based
[25] = tested on: Plasma; test: Upregulation of IP-10 mRNA expression levels in C57BL/6J mouse plasma at 30 mg/kg, po by RT-qPCR analysis (reference value: 1); assay type: functional
[26] = Intrinsic clearance in mouse liver microsomes assessed per mg protein at 1 uM up to 60 mins; assay type: ADME, microsome; conditions: read-out: CLH
[27] = tested on: Plasma; test: Effect on cytokine profile in C57BL/6J mouse plasma assessed as IFNgamma levels at 3 mg/kg, po by multiplex assay; assay type: functional, organism-based; method in brief: as §1
[28] = tested on: Cynomolgus monkey; test: Activation of monocytes in cynomolgus monkey plasma assessed as upregulation of MIP1 levels at 9 mg/kg, po after 24 hrs by Luminex assay (reference value: 37 pg/ml); assay type: functional, Macaca fascicularis
[29] = tested on: Liver; test: Anti-inflammatory activity in C57BL/6J mouse liver assessed as IL-10 levels at 3 mg/kg, po by multiplex assay (reference value: 2 pg/g); assay type: functional; method in brief: as §1
[30] = tested on: Plasma; test: Induction of IFNalpha levels in C57BL/6J mouse plasma at 3 mg/kg, po by ELISA; assay type: functional
[31] = tested on: Cynomolgus monkey; test: Proinflammatory activity in cynomolgus monkey plasma assessed as TNFalpha levels at 3 mg/kg, po after 24 hrs by Luminex assay (reference value: 285 pg/ml); assay type: functional, Macaca fascicularis
[32] = tested on: Cynomolgus monkey; test: Activation of monocytes in cynomolgus monkey plasma assessed as upregulation of MCP1 levels at 3 mg/kg, po after 24 hrs by Luminex assay (reference value: 385 pg/ml); assay type: functional, Macaca fascicularis
[33] = tested on: Plasma; test: Anti-inflammatory activity in C57BL/6J mouse plasma assessed as IL-10 levels at 0.3 mg/kg, po by multiplex assay (reference value: 120 pg/ml); assay type: functional; method in brief: as §1

With `CCC[C@@H](CCO)Nc1nc(N)nc2c(F)cccc12` the Cmax [1] was 0.038 µg/mL, the AUC(0-t) [2] was 4.05 µg·h/mL and the microsomal CLint at 1 µM [3] was 21 µL/min/mg. For the same compound, the Activity [4] was 9135 pg/mL, the Activity [5] was greater than 10000 pg/mL and the Activity [6] was 55 pg/mL. The “fold change (FC)” value [7] was 2875, the Activity [8] was “Below limit of detection” and the metabolised at 0.25 h, 1 µM [9] was 93%. The Activity [10] was 180 pg/mL, the “fold change (FC)” value [11] was 3.5 and the Cp [12] was 0.014 µg/mL. The “inhibition (INH)” value [13] was “Not Active”, the solubility [14] was greater than 4 mg/mL and the Activity [15] was 330 pg/mL. For the same compound, the Activity [16] was 3785 pg/mL, the Activity [17] was 1945 pg/g and the “fold change (FC)” value [18] was 65. For the same compound, the Cmax [19] was 7610 ng/g, the Cmax [20] was 32 ng/g and the “fold change (FC)” value [21] was 145. The “fold change (FC)” value [22] was 35, the Activity [23] was “Active” and the Activity [24] was “Below limit of detection”. The “fold change (FC)” value [25] was 1100, the microsomal CLint at 1 µM [26] was 100 µL/min/mg and the Activity [27] was “Below limit of detection”. The Activity [28] was 310 pg/mL, the Activity [29] was 1355 pg/g and the Activity [30] was 695 pg/mL. It also gave an Activity [31] of 70 pg/mL, an Activity [32] of 7720 pg/mL and an Activity [33] of 345 pg/mL.
